Calls of active or inactive are those of the source.
Legend:
[1] = Antagonist activity at chimpanzee P2Y14R stably expressed in human HEK cells assessed as inhibition of UDP-glucose induced Ca2+ signaling incubated for 20 mins by FLIPR analysis; assay type: cell-based; details: Pan troglodytes, HEK293, 20 min
[2] = target: 5-hydroxytryptamine receptor 1B (Homo sapiens, UniProt P28222); assay: Displacement of [3H]-5-CT from human 5-HT1B receptor assessed as inhibition constant by radioligand displacement assay
[3] = target: T1, Alpha-2A adrenergic receptor (Homo sapiens, UniProt P08913); assay: Displacement of [3H]-Rauwolscine from human adrenergic alpha2A receptor assessed as inhibition constant by radioligand displacement assay
T1 sequence (P08913 whole entry): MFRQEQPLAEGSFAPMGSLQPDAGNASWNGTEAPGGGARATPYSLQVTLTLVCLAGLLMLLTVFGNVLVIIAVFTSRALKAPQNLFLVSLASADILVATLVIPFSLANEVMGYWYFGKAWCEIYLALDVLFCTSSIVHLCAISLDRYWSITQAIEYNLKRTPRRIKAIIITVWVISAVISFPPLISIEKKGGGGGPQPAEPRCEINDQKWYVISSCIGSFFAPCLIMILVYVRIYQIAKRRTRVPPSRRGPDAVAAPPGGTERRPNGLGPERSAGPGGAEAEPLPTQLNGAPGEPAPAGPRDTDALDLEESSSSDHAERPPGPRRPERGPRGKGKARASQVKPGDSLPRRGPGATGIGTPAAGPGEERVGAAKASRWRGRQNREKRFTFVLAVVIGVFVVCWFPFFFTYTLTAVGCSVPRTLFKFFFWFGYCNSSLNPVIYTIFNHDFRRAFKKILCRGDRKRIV

P2Y purinoceptor 14 [4] = target: T2, P2Y purinoceptor 14 (Homo sapiens, UniProt Q15391); assay: Displacement of fluorescent tracer 4-(4-(1-(4-(1-(6-(3-carboxylato-4-(3-iminio-3H-xanthen-9-yl)benzamido)hexyl)-4,5-dihydro-1H-pyrrol-3-yl)butyl)piperidin-1-ium-4-yl)phenyl)-7-(4-(trifluoromethyl)phenyl)-2-naphthoate from human P2Y14R stably expressed in CHO cells assessed as inhibition constant by flow cytometry; assay type: cell-based
T2 sequence (Q15391 whole entry): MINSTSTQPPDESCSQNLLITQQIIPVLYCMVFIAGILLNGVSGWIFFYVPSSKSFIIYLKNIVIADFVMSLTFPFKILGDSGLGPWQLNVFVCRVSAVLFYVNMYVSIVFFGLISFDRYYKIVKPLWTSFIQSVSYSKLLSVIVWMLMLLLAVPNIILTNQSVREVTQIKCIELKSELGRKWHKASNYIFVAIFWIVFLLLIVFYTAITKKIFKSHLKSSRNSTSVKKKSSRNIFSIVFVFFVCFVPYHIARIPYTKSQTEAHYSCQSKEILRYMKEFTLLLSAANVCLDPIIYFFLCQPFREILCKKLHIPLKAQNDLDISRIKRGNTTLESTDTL
Outline: (§1)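 Whole-cell competitive binding: CHO cells expressing hP2Y14R (or HEK-293 cells expressing mP2Y14R) incubated with AlexaFluor488-labelled antagonist tracer at 20 nM.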

[5] = Selectivity ratio, ratio of IC50 for displacement of fluorescent tracer 4-(4-(1-(4-(1-(6-(3-carboxylato-4-(3-iminio-3H-xanthen-9-yl)benzamido)hexyl)-4,5-dihydro-1H-pyrrol-3-yl)butyl)piperidin-1-ium-4-yl)phenyl)-7-(4-(trifluoromethyl)phenyl)-2-naphthoate from mouse P2Y14R stably expressed in human HEK293 cells to IC50 for displacement of fluorescent tracer 4-(4-(1-(4-(1-(6-(3-carboxylato-4-(3-iminio-3H-xanthen-9-yl)benzamido)hexyl)-4,5-dihydro-1H-pyrrol-3-yl)butyl)piperidin-1-ium-4-yl)phenyl)-7-(4-(trifluoromethyl)phenyl)-2-naphthoate from human P2Y14R stably expressed in CHO cells; assay type: cell-based
[6] = Lipophilicity, log D of compound at pH 7.4 incubated for 20 hrs by HPLC analysis; assay type: physicochemical; details: buffer
[7] = target: T3, Alpha-1B adrenergic receptor (Homo sapiens, UniProt P35368); assay: Displacement of [3H]-Prazosin from human adrenergic alpha1B receptor assessed as inhibition constant by radioligand displacement assay
T3 sequence (P35368 whole entry): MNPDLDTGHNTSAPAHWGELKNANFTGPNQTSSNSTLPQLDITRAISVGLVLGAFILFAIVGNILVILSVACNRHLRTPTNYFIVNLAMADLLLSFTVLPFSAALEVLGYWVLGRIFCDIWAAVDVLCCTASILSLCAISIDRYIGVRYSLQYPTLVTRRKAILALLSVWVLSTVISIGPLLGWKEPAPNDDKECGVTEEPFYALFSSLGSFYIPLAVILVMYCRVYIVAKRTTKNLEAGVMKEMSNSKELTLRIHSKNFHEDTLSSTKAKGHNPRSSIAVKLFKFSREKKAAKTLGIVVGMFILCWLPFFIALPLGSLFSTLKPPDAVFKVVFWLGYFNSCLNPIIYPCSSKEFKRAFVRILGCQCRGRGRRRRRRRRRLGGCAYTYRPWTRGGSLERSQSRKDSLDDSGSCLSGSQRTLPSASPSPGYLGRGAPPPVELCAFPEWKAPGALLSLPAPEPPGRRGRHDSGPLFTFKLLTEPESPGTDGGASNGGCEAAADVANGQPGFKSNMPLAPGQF

Mus musculus [8] = assay: Antiallodynic activity in CCI surgery neuropathic pain Hsd:ICR mouse model assessed as reversal of mechano-allodynia by measuring paw withdrawal threshold at 10 micromol/kg,po and measured upto 6 hrs by von frey test; assay type: functional, organism-based; details: dose 10.0 µmol/kg
Outline: (§2)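 CCI neuropathic pain in adult male CD-1 mice. Single oral gavage dose of 10 μmol/kg on day 7 post-surgery. Vehicle 5% DMSO + 10% (Kolliphor HS 15:DMSO 5:95) in 0.5% methylcellulose, 0.2 mL. Von Frey paw withdrawal threshold on both hindpaws. Mean ± SD; two-way ANOVA with Dunnett's test.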

Mus musculus [9] = assay: Antiallodynic activity in CCI surgery neuropathic pain Hsd:ICR mouse model assessed as reversal of mechano-allodynia by measuring paw withdrawal threshold at 10 micromol/kg,ip and measured at 3 hrs by von frey test; assay type: functional, organism-based; details: dose 10.0 µmol/kg
Outline: (§3)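 CCI neuropathic pain in adult male Hsd:ICR (CD-1) mice (20–30 g). Single i.p. injection on day 7 after sciatic nerve constriction, at peak pain. Vehicle 10% (Kolliphor HS 15:DMSO 5:95) in saline, 0.2 mL. Paw withdrawal threshold by von Frey filaments on ipsilateral and contralateral hindpaws. Mean ± SD; two-way ANOVA with Dunnett's test versus day 0 and day 7.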

P2Y purinoceptor 14 [10] = target: T4, P2Y purinoceptor 14 (Mus musculus, UniProt Q9ESG6); assay: Displacement of fluorescent tracer 4-(4-(1-(4-(1-(6-(3-carboxylato-4-(3-iminio-3H-xanthen-9-yl)benzamido)hexyl)-4,5-dihydro-1H-pyrrol-3-yl)butyl)piperidin-1-ium-4-yl)phenyl)-7-(4-(trifluoromethyl)phenyl)-2-naphthoate from mouse P2Y14R stably expressed in human HEK293 cells by flow cytometry; assay type: cell-based
T4 sequence (Q9ESG6 whole entry): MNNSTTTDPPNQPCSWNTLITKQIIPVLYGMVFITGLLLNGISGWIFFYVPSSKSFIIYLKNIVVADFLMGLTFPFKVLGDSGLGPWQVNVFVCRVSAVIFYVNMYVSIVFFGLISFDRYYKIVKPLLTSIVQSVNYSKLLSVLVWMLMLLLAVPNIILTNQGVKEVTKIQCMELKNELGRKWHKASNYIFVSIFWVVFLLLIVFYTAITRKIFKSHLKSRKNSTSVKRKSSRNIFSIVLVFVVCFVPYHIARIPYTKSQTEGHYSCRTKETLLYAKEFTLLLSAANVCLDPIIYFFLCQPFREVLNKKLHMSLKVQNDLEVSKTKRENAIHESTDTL
Outline: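 Whole-cell competitive binding: CHO cells expressing hP2Y14R (or HEK-293 cells expressing mP2Y14R) incubated with AlexaFluor488-labelled antagonist tracer at 20 nM. […] Ki derived by dividing IC50 by 1.72.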

Mus musculus [11] = assay: Antiallodynic activity in CCI surgery neuropathic pain Hsd:ICR mouse model assessed as reversal of mechano-allodynia by measuring paw withdrawal threshold at 10 micromol/kg,ip and measured upto 5 days by von frey test; assay type: functional, organism-based; details: dose 10.0 µmol/kg, time <= 5.0 day; outline: as §3
[12] = target: T5, P2Y purinoceptor 14 (Homo sapiens) (UniProt Q15391); assay: Binding affinity to human P2Y14R stably expressed in CHO cells at 2 to 20000 nM by flow cytometry; assay type: cell-based; details: dose 2-20000 nM
T5 sequence (whole entry): T2 sequence (Q15391 whole entry)
Outline: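 Whole CHO cells expressing hP2Y14R. Binding of an AlexaFluor-free JaneliaFluor 646 tracer conjugate was tested at final concentrations of 2, 100, 500 and 20,000 nM, under conditions similar to the AlexaFluor488 tracer assay (20 nM). Specific binding was read by flow cytometry.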

P2Y purinoceptor 14 [13] = target: T2, P2Y purinoceptor 14; assay: Displacement of fluorescent tracer 4-(4-(1-(4-(1-(6-(3-carboxylato-4-(3-iminio-3H-xanthen-9-yl)benzamido)hexyl)-4,5-dihydro-1H-pyrrol-3-yl)butyl)piperidin-1-ium-4-yl)phenyl)-7-(4-(trifluoromethyl)phenyl)-2-naphthoate from human P2Y14R stably expressed in CHO cells by flow cytometry; assay type: cell-based; outline: as §1
[14] = target: T5, P2Y purinoceptor 14 (Homo sapiens); assay: Displacement of fluorescent tracer 4-(4-(1-(4-(1-(6-(3-carboxylato-4-(3-iminio-3H-xanthen-9-yl)benzamido)hexyl)-4,5-dihydro-1H-pyrrol-3-yl)butyl)piperidin-1-ium-4-yl)phenyl)-7-(4-(trifluoromethyl)phenyl)-2-naphthoate from human P2Y14R stably expressed in CHO cells upto 100 uM by flow cytometry; assay type: cell-based
Histamine H1 receptor = Histamine H1 receptor (Homo sapiens, UniProt P35367); assay: Displacement of [3H]-Pyrilamine from human histamine H1 receptor assessed as inhibition constant by radioligand displacement assay
[15] = target: Sigma intracellular receptor 2 (Homo sapiens, UniProt Q5BJF2); assay: Displacement of [3H]-DTG from human sigma 2 receptor assessed as inhibition constant by radioligand displacement assay
[16] = target: Beta-3 adrenergic receptor (Homo sapiens, UniProt P13945); assay: Displacement of [125I]-Pindolol from human adrenergic beta3 receptor assessed as inhibition constant by radioligand displacement assay
[17] = target: Sigma non-opioid intracellular receptor 1 (Homo sapiens, UniProt Q99720); assay: Displacement of [3H]-Pentazocine from human sigma 1 receptor assessed as inhibition constant by radioligand displacement assay
[18] = Prodrug conversion in CD-1 mouse plasma assessed as AUC (0 to infinity) of 4-(4-((1S,4S,5S)-2-azabicyclo[2.2.1]heptan-5-yl)phenyl)-7-(4-(trifluoromethyl)phenyl)-2-naphthoic acid at 10 mg/kg,sc and measured upto 24 hrs by LC-MS/MS analysis; assay type: ADME, organism-based; parameters: dose 10 mg/kg, time < 24 hrs, route sc; details: in vivo
Outline: (§4)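 Female CD1 mice given mono-ester prodrug subcutaneously at 10 mg/kg. Released parent acid followed in plasma (peak concentration, t1/2, AUCinf) and total amount excreted in urine.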

[19] = Stability in mouse plasma assessed as half life at 1 uM and measured at 120 mins by LC-MS/MS analysis; assay type: ADME, cell-free
Mus musculus [20] = assay: Antiallodynic activity in CCI surgery neuropathic pain Hsd:ICR mouse model assessed as reversal of mechano-allodynia by measuring paw withdrawal threshold at 10 micromol/kg,po and measured at 1 hrs by von frey test; assay type: functional, organism-based; details: dose 10.0 µmol/kg; outline: as §2
[21] = Stability in human plasma assessed as half life at 1 uM and measured at 120 mins by LC-MS/MS analysis; assay type: ADME, cell-free; details: 2 h, 1 µM
[22] = Prodrug conversion in CD-1 mouse plasma assessed as half life of 4-(4-((1S,4S,5S)-2-azabicyclo[2.2.1]heptan-5-yl)phenyl)-7-(4-(trifluoromethyl)phenyl)-2-naphthoic acid at 10 mg/kg,sc and measured upto 24 hrs by LC-MS/MS analysis; assay type: ADME, organism-based; details: in vivo
Outline: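 Ester prodrug given subcutaneously at 10 mg/kg to female CD1 mice. Plasma levels of the released active acid followed over time, with half-life derived for the active drug.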

[23] = Prodrug conversion in CD-1 mouse plasma assessed as Cmax of 4-(4-((1S,4S,5S)-2-azabicyclo[2.2.1]heptan-5-yl)phenyl)-7-(4-(trifluoromethyl)phenyl)-2-naphthoic acid at 10 mg/kg,sc and measured from 2 to 4 hrs by LC-MS/MS analysis; assay type: ADME, organism-based; parameters: time upper 4 hrs, time lower 2 hrs, dose 10 mg/kg, route sc; details: in vivo; outline: as §4
[24] = Prodrug conversion in CD-1 mouse assessed as 4-(4-((1S,4S,5S)-2-azabicyclo[2.2.1]heptan-5-yl)phenyl)-7-(4-(trifluoromethyl)phenyl)-2-naphthoic acid excretion in urine at 10 mg/kg,sc and measured upto 24 hrs by LC-MS/MS analysis; assay type: ADME, organism-based; details: in vivo; outline: as §4

Sequence of 5-hydroxytryptamine receptor 1B (P28222 whole entry): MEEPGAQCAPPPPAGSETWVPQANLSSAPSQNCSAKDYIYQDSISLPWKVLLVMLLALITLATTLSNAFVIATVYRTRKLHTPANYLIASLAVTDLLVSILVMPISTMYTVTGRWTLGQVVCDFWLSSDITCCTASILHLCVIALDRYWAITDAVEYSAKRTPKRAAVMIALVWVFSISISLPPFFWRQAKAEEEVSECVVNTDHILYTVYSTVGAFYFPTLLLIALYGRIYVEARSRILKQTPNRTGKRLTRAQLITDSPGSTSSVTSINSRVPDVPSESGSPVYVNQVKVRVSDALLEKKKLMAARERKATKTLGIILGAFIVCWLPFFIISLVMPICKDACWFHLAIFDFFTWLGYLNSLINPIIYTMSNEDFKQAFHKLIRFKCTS
Sequence of Sigma intracellular receptor 2 (Q5BJF2 whole entry): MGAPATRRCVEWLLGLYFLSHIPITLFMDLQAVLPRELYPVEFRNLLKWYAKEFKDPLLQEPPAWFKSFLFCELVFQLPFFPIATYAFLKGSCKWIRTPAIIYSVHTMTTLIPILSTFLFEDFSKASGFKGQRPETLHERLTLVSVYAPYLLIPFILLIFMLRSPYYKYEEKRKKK
Sequence of Sigma non-opioid intracellular receptor 1 (Q99720 whole entry): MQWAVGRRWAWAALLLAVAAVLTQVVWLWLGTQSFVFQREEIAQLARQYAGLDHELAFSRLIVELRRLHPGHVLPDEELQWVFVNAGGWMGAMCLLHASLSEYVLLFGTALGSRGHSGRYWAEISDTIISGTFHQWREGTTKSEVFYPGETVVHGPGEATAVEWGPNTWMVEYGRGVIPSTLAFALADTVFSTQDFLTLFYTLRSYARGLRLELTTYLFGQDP
Sequence of Histamine H1 receptor (P35367 whole entry): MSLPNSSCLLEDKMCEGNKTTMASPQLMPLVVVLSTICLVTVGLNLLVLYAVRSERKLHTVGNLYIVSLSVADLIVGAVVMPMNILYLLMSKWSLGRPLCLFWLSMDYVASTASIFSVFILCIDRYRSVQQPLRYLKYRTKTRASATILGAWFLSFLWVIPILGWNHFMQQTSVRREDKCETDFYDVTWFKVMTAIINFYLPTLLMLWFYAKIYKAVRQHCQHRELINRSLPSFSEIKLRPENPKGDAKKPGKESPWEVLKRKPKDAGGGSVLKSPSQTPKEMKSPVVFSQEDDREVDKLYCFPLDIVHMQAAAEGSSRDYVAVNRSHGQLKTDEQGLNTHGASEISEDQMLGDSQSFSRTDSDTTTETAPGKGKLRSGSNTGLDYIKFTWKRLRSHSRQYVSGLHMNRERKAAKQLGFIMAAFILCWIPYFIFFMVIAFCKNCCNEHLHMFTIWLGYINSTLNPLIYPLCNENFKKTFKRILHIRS
Sequence of Beta-3 adrenergic receptor (P13945 whole entry): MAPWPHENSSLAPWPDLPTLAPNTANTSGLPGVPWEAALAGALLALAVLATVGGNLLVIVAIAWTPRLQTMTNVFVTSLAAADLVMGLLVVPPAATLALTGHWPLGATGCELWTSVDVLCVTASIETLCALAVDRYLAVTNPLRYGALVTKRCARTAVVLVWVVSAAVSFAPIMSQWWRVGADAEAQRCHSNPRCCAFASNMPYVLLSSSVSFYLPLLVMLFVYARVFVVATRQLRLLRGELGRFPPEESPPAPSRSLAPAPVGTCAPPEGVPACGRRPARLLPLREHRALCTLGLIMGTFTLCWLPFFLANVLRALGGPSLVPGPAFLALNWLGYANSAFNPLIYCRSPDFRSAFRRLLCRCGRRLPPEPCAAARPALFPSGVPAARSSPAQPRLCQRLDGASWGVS

O=C(O)c1cc(-c2ccc(C3(O)CCNCC3)cc2)c2ccc(-c3ccc(C(F)(F)F)cc3)cc2c1
IC50 [1]: 0.0063 µM

O=C(O)c1cc(-c2ccc(C3(O)C[C@H]4CNC[C@@H]4C3)cc2)c2ccc(-c3ccc(C(F)(F)F)cc3)cc2c1 (racemic)
Ki [2]: 5.4 µM | Ki [3]: 5.7 µM | Ki (P2Y purinoceptor 14 [4]): 0.00551 µM | Ratio IC50 [5]: 0.715 | logD at 20 h [6]: 1.1 | Ki [7]: 6.4 µM | Activity (Mus musculus [8]): Active | Activity (Mus musculus [9]): Active | IC50 (P2Y purinoceptor 14 [10]): 0.00678 µM | Activity (Mus musculus [11]): Active

C[Si]1(C)C2=CC(=[N+]3CCC3)C=CC2=C(c2cc(C(=O)NCCCCCCn3cc(CCCCN4CCC(c5ccc(-c6cc(C(=O)O)cc7cc(-c8ccc(C(F)(F)F)cc8)ccc67)cc5)CC4)nn3)ccc2C(=O)[O-])c2ccc(N3CCC3)cc21
Ki (P2Y purinoceptor 14 [4]): 9.24 µM | Activity [12]: inactive | IC50 (P2Y purinoceptor 14 [13]): 25.9 µM

O=C(Cc1ccc(C(F)(F)F)cc1)Nc1cccc(-c2nc3cc(Cl)ccc3o2)c1
Activity [14]: inactive

O=C(O)c1cc(-c2ccc(C3CCCNCC3)cc2)c2ccc(-c3ccc(C(F)(F)F)cc3)cc2c1 (racemic)
Ki [2]: 4.5 µM | Ki (Histamine H1 receptor): 2.8 µM | Ki [15]: 2.8 µM | Ki (P2Y purinoceptor 14 [4]): 0.00557 µM | Ratio IC50 [5]: 2.68 | logD at 20 h [6]: 2.1 | Activity (Mus musculus [8]): Active | Ki [16]: 6.6 µM | Ki [17]: 0.89 µM | IC50 (P2Y purinoceptor 14 [10]): 0.0257 µM | Activity (Mus musculus [11]): Active

CN(C)C(=O)COC(=O)c1cc(-c2ccc([C@H]3C[C@H]4C[C@@H]3CN4)cc2)c2ccc(-c3ccc(C(F)(F)F)cc3)cc2c1
AUC [18]: 15300 ng·h/mL | half-life at 1 µM [19]: 1.5 min | Activity (Mus musculus [20]): Active | t1/2 [21]: > 12 h | t1/2 [22]: 2.63 h | Cmax [23]: 2000 ng/mL | Activity (Mus musculus [8]): Active | Drug excretion [24]: 1550 ng | Activity (Mus musculus [11]): Active
